Assay outcomes: PubChem, Johns Hopkins Ion Channel Center
The list is not random: actives were taken first. Their share in the collection is about 3.5%.
RGS4 block = inhibitors of human RGS4. P49798. HEK293 M3R/RGS4 inducible, Fluo-4 calcium flux; stronger effect = higher value; triggered by carbachol at its EC20. B-score at 10 µM. 310,000 compounds, 0.45% hits;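 active = B-score, a plate-corrected calcium signal, over three deviations above library mean, with baseline fluorescence within five deviations of library mean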;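 also: RGS4 expression induced by doxycycline in cells with stable M3 receptor; B-score is computed from the integrated fluorescence ratio over baseline after carbachol; higher B-score means a larger calcium signal and so more RGS4 inhibition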
Target sequence (P49798 whole entry, looked up): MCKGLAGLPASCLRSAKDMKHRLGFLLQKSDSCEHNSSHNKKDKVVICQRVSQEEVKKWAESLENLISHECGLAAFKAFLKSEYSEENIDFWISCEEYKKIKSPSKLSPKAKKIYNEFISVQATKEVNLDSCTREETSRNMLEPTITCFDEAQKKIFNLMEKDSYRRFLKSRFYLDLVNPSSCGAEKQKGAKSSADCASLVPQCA
MrgX1 PAM = human MrgX1 positive allosteric modulation, primary screen | MrgX1-HEK293, Fluo-4 calcium flux, FDSS; stronger effect = higher value | B-score at 10 µM | 310,000 compounds, 0.63% hits;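 active = plate-corrected calcium response at least 3 library SD above typical, normal starting fluorescence, not activating the receptor alone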;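 also: compound read alongside a low EC10 to EC30 dose of BAM8-22 agonist; peak minus trough fluorescence over baseline measured at the second addition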
Target sequence (Q96LB2 whole entry, looked up): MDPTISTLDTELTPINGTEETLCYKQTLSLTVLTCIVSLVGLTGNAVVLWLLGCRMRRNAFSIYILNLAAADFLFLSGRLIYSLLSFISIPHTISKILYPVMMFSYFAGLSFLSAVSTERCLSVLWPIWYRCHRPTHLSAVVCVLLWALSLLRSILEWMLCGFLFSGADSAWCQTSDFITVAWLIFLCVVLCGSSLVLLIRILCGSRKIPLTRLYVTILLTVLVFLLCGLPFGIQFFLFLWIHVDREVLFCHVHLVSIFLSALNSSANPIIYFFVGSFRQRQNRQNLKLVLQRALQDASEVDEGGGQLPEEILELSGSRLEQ
RGS4 pot = potentiators or activators of RGS4 | B-score at 10 µM | HEK293 M3R/inducible RGS4, carbachol calcium flux Fluo4; stronger effect = lower value | 310,000 compounds, 0.92% hits | AID 463111;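 active = B-score of the integrated calcium signal more than 4 SD below the library mean, with starting fluorescence not abnormally high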;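 also: negative B-score means reduced calcium response which marks RGS4 activation or potentiation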
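test system = M3R-expressing HEK293 line, RGS4 induced by doxycycline | probe or stimulus = carbachol at ECmax as muscarinic agonist stimulus | timing = dye loading 30 min 37 °C, buffer rest 30 min RT | signal = calcium dye Fluo4 fluorescence | evaluation = B score from integrated fluorescence ratio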
MrgX1 antag = blocks BAM8-22 activation of human MrgX1 receptor | MRGX1-HEK293 calcium flux, Fluo-4, BAM8-22 antagonism; stronger effect = lower value | Q96LB2 | B-score at 10 µM | 310,000 compounds, 1.3% hits | AID 588676;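 active = calcium-response B-score plate-corrected more than 3 library SD below zero, starting fluorescence within 5 deviations, no agonist response on first addition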;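 also: peak minus trough fluorescence over baseline after final BAM8-22 challenge near maximal dose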
MrgX1 ag = human MrgX1 receptor agonism, primary screen. Q96LB2. MrgX1-HEK293 cells, Fluo-4 calcium fluorescence, agonist mode; stronger effect = higher value. B-score at 10 µM. 310,000 compounds, 0.44% hits;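 active = calcium response B-score plate-corrected fluorescence ratio at least 3 library SD, with starting fluorescence B-score inside 5 SD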
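Material: HEK293 cells stably expressing human MrgX1 receptor | Quantity: 15,000 cells per well | Times: Cells plated overnight, dye loaded 0.5 h 37 °C, 0.5 h room temperature | Measured by: Kinetic Fluo-4 NW fluorescence of intracellular calcium | Control set: Positive and negative controls per plate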
Numbers without * were called inactive; i = inactive; x = not tested or not shown; ! = not confirmed by another sample.

SMILES	RGS4 block	MrgX1 PAM	RGS4 pot	MrgX1 antag	MrgX1 ag
Cc1c(C(=O)c2ccccc2)c(=O)n(C)c(=O)n1C	i	i	i	i	i
CC12COC3(C(=O)Nc4cccnc4)CC1CCC32C (stereo unspecified)	i	i	i	i	i
O=C1/C(=C/c2ccccn2)COc2ccccc21	i	6.7*	i	i	i
CCOc1cc(CNCCSc2nnnn2C)cc(Br)c1OCc1ccccc1F	i	i	i	-4.7*	i
Cc1nn(C)c(C(=O)Nc2c(C)nn(Cc3c(F)c(F)c(F)c(F)c3F)c2C)c1Br	i	i	i	i	i
Cc1ccc(C(=O)c2oc3ccccc3c2NC(=O)c2cc(-c3cc(C)ccc3O)n[nH]2)cc1	i	i	i	-5.2*	i
CCNc1nc(NCC)nc(SCCOC(=O)c2ccccc2)n1	i	i	i	i	42*
COc1ccccc1CC(=O)N1CCC(n2nccc2NC(=O)C2CCOC2)CC1 (stereo unspecified)	i	i	i	i	i
Cc1cc(C)c2c(=O)n(CC(=O)NCCCN3CCN(c4ccccc4F)CC3)sc2n1	i	i	-9.6*	i	i
COc1ccc(-c2c(C#N)c(N)nc3sc(C(=O)c4ccccc4)c(N)c23)cc1	i	i	i	i	i
CC(O)[C@H]1CNC(=O)C(=O)N1CCC12CC3CC(CC(C3)C1)C2 (stereo partly specified)	i	i	i	i	i
CC1(C)CC(c2nc(-c3ccc(Cl)cc3)cs2)CCS1 (stereo unspecified)	i	8.7*	i	i	i
N#C/C(=C\c1ccc(-c2ccccc2C(=O)O)o1)c1nc2ccccc2[nH]1	i	i	i	i	27*
COCCCN1C(=O)c2ccc(C(=O)OCC(=O)N3CCN(c4ccccc4)CC3)cc2C1=O	i	i	i	i	i
Cc1ccc(NC(=O)CN(C)C(=O)c2cc(S(=O)(=O)N(C)C)ccc2N2CCCC2)cc1	i	i	i	i	i
CCC1=NN(C(=O)c2ccc(Cl)cc2)C(O)(c2ccccc2)C1 (stereo unspecified)	i	i	i	i	40*
CCOC(=O)N1CCC(NC(=O)CS(=O)Cc2nc(-c3ccccc3C)oc2C)CC1 (stereo unspecified)	i	i	i	i	i
Cc1ccccc1OCCC(=O)OCC(=O)NC1CCCCC1	i	i	i	i	i
COc1cc(/C(O)=C(\C#N)c2nc3ccccc3[nH]2)cc(OC)c1OC	i	i	i	i	i
O=c1c2ccccc2nc(SCc2ccccc2Cl)n1Cc1ccccc1	i	i	i	-6.8*	i
CCCCN(CCCC)c1nc(OC)nc(-n2nnc(C(C)=O)c2C)n1	i	i	i	i	i
O=[N+]([O-])c1ccc2nc(-c3ccc(Cl)cc3)[nH]c2c1	i	i	i	-5.8*	i
c1ccc(-c2[nH]ncc2CN2CCc3ccccc3C2)cc1	i	i	i	i	i
COC(=O)c1c(NC(=O)Cn2cnc([N+](=O)[O-])n2)sc2c1CCC(C)C2 (stereo unspecified)	i	i	-7.6*	i	i
CC(=O)Oc1cccc(N2C(=O)c3cccc4c([N+](=O)[O-])ccc(c34)C2=O)c1	i	i	i	-8.4*	i
SMILES	RGS4 block	MrgX1 PAM	RGS4 pot	MrgX1 antag	MrgX1 ag
CC1CCc2nc3ccccc3c(C(=O)OCC(=O)N3CCc4ccccc43)c2C1 (stereo unspecified)	i	i	i	i	i
CCOc1cc(CNCCO)cc(Br)c1OCc1ccc(Cl)cc1Cl	i	i	-7.7*	i	i
O=C(NCCc1ccc(F)cc1)C(=O)NCC1CCCN1S(=O)(=O)c1cccs1 (stereo unspecified)	i	i	-7.2*	i	i
O=C1OC(c2ccc(Br)cc2)=N/C1=C\N1CCCCC1	i	i	i	-5.6*	i
CCOC(=O)C1=C(C)N=c2s/c(=C/c3ccc(OCC(=O)O)cc3)c(=O)n2C1c1ccc(OC)cc1OC (stereo unspecified)	i	i	i	i	i
O=C(/C=C\Nc1cccc(F)c1)c1ccc2c(c1)OCO2	i	i	i	-4.7*	i
COC(=O)c1ccc(NC(=O)Cn2nnc(-c3cccs3)n2)cc1	i	i	i	i	i
CCc1nnc(NC(=O)c2ccc(COc3ccccc3C)o2)s1	i	i	i	i	i
COc1ccc(NC(=O)/C=C/C(=O)O)c([N+](=O)[O-])c1	i	13*	i	i	i
CC(C)CCN1C(Nc2ccccc2)=NC[C@@H]1CC(C)C	i	i	i	i	i
O=C1NC(=S)S/C1=C1\Sc2ccccc2N1CCCS(=O)(=O)O	i	i	i	-4.8*	i
Oc1ccccc1/C=N/n1cnn(Cc2ccccc2Cl)c1=S	i	i	i	-6.1*	i
CCCCN(C)S(=O)(=O)c1ccc(C(=O)Nc2nnc(-c3cccs3)o2)cc1	i	i	i	i	31*
COc1ccc(CCNC(=O)CC(c2ccccc2)c2cccc(C)c2O)cc1OC (stereo unspecified)	i	i	i	-5.9*	i
CC(C)=CCOc1c2ccoc2cc2oc(=O)ccc12	i	i	i	-5.7*	i
COc1ccc(NC(=O)CN2CCN(c3ccc(F)cc3)CC2)cc1	i	i	i	i	i
O=C1S/C(=C\c2ccc(N3CCOCC3)o2)C(=O)N1c1ccccc1	i	i	-7.6*	i	i
Cc1cc2ncn(C(=O)c3ccc(F)cc3)c2cc1C	i	i	i	i	i
CCC(=O)Nc1ccc(C(=O)Nc2cccc(C)n2)cc1	i	i	i	i	i
CC(=O)c1cn(-c2ccc(Cl)cc2)c(=O)n(Cc2ccc(F)cc2)c1=O	i	i	i	-7.9*	i
CC(NC(=O)Nc1ccccc1F)C(C)(C)C (stereo unspecified)	i	i	i	i	i
CCC(C)NC(=O)CCc1c(C)nc2c(c(C)nn2-c2ccccc2)c1C (stereo unspecified)	i	i	i	i	i
Nc1c(-c2ccc(Cl)cc2)cnn1-c1cc(C(F)(F)F)cc(C(F)(F)F)c1	i	14*	i	i	i
Cn1cc(C(=O)N/N=C/C2=C(N3CCOCC3)C(=C\c3ccccc3)/CC2)ccc1=O	i	i	i	i	i
CN1C2CC(OC(=O)C(CO)c3ccccc3)CC1C1OC12 (stereo unspecified)	i	i	-7.9*!	i	i
CCC(NC(=S)NC1CCCCC1)c1ccc(C(C)C)cc1 (stereo unspecified)	i	i	-8.5*	-5.3*	i
